Only some compounds are listed: those with a hit (about 2.5% of all), similar ones and a draw of the others.
CDK5 p35 inh = blocks human CDK5/p35 kinase activity; Q00535+Q15078; Recombinant CDK5/p35, ADP-Glo luminescence, 60 min; inhibition, % at 10 µM; 330,000 tested, 0.01% active; AID 488839;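 active = highest replicate inhibition of at least 50% and at least 75% of replicates reaching 50%; inconclusive = only one of the two criteria met; inactive = both criteria failed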;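 note: plate controls were DMSO neutral control for no effect and GW8510 at 10 µM for full effect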
SR-BI uptake up = enhances SR-BI lipid uptake from DiI-HDL | CHO ldlA[mSR-BI] cells, DiI-HDL uptake fluorescence, 3 h; 100 = double the neutral-control signal | activation, % at 12.5 µM | 320,000 tested, 0.096% active;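 active = mean replicate activation of at least 60% and every replicate at or above 60%; inconclusive = mean or all-replicate condition met, but not both; inactive = mean below 60% and not all replicates reaching 60%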;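 note: 0% = median plate neutral-control signal and 100% = twice that signal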
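Assay system: CHO ldlA[mSR-BI] cells, LDL receptor-null, SR-BI overexpressing; medium: Ham's F12 with 0.5% BSA, HEPES 25 mM, pH 7.4; also added: DiI-HDL 10 µg/mL; timing: 3 h uptake period with compound, 37 °C; signal: DiI fluorescence, bottom read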
DYRK1A inh = Dyrk1A (rat) kinase inhibition; ADP-Glo luminescence, NFATc1 peptide; Q63470; AID 504441; 310,000 tested, 0.43% active; inhibition, % at 12.5 µM;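 note: plate controls were vehicle with enzyme for no effect and no enzyme for full effect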
dFosB act-1 = activators of mouse delta FosB homodimer; P13346; purified delta FosB, TAMRA-CDK5 oligo fluorescence polarization; percent of positive-control signal above neutral wells; AID 493131; activation, % at 25 µM; 340,000 tested, 0.99% active;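 active = mean activation above about 17%, with every replicate also reaching it, limit read from the data, passing the limit was not always enough; inconclusive = only one of the two conditions met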
NSD2 HMT inh = NSD2 (human) methyltransferase inhibition | O96028 | NSD2 peptide methylation, AlphaScreen, 120 min | inhibition, % at 12.5 µM | 310,000 tested, 0.54% active | AID 743445
SR-BI DiI inh = mouse SR-BI HDL lipid transfer inhibition; 320,000 tested, 0.96% active; inhibition, % at 12.5 µM; ldlA[mSR-BI] CHO cells, DiI-HDL uptake fluorescence, 3 h; Q61009;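 active = mean replicate inhibition of at least 70% and a set share of replicates each scoring 70 or more; inconclusive = meets just one of the two criteria; inactive = fails both criteria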;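 note: 0% = median of neutral control wells and 100% = median of positive control wells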
Target sequence (Q61009 whole entry, looked up): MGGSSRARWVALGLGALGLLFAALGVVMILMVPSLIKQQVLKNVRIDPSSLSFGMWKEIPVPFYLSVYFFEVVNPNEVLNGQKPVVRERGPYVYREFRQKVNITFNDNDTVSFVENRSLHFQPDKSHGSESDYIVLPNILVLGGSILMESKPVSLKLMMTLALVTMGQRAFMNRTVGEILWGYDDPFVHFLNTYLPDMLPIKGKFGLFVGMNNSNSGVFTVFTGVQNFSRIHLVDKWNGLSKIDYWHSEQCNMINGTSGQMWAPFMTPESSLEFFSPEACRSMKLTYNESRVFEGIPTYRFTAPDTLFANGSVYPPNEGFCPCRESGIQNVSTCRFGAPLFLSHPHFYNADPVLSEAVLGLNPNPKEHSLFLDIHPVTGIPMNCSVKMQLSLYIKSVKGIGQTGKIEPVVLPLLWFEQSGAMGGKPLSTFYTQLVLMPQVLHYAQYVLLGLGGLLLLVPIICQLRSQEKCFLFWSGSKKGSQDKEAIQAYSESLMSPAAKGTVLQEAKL
dFosB act-2 = enhances mouse delta FosB homodimer binding to DNA; shares compounds with dFosB act-1; purified delta FosB, TAMRA-CDK5 oligo fluorescence polarization; normalised: neutral wells 0, positive control 100; activation, % at 24.9 µM; 2,400 tested, under 10 active; AID 588690;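 active = highest replicate activation at or above 34% and every replicate reaching that threshold; inconclusive = meets only one of the two criteria; inactive = meets neither criterion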;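 note: higher polarization means more probe DNA bound by delta FosB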
* hit, by the source's call; ? = inconclusive; nt = not tested or not shown. Cut-off read from the data, not from the text of the source, unless noted: active = inhibition above about 50%; inactive = the rest.

SMILES	CDK5 p35 inh	SR-BI uptake up	DYRK1A inh	dFosB act-1	NSD2 HMT inh	SR-BI DiI inh	dFosB act-2
O=C(CCN1C(=O)/C(=C/c2ccccc2)SC1=S)Nc1ccccn1	-1.2	4.6	-2.8	0.4	-0.6	-4.6	nt
CN(c1ccc(OCC(=O)OCC(=O)c2c(N)n(C)c(=O)n(C)c2=O)cc1)S(=O)(=O)c1ccc2ccccc2c1	-0.3	20.5	-0.6	33.2*	-2.2	-20.5	-0.7
COc1ccc(-n2nc(C(=O)NCC(=O)Nc3cc(OC)ccc3OC)c3ccccc3c2=O)cc1	-1.7	nt	-4.3	3.8	-0.8	nt	nt
CCSc1ccc(C(=O)Nc2ccc(Br)cn2)cc1[N+](=O)[O-]	-0.7	-56.0	3.5	18.8*	-1.7	56.0	-6.8
O=C(COc1ccc([N+](=O)[O-])cc1)Nc1ccccc1C(=O)NC1CC1	0.1	-10.2	17.1	25.6*	-0.5	10.2	2.4
O=C(CCc1ccccc1)Nc1nc2n(n1)C(c1ccccc1)CC(=O)N2 (stereo unspecified)	0.7	17.1	-4.7	27.0*	3.4	-17.1	-0.7
C=CCN(Cc1ccc(OC)cc1OC)C(C#CCCCC)c1ccccc1 (stereo unspecified)	nt	nt	nt	nt	-1.6	nt	nt
CCOc1ccc(-n2c(SCC(=O)Nc3cc4oc5ccccc5c4cc3OC)nnc2-c2cccc(Cl)c2)cc1	nt	nt	nt	nt	-3.1	nt	nt
CC(=O)Nc1cccc(C(=O)N/N=C/c2ccc(F)cc2)c1	1.6	-19.6	2.8	-2.6	-0.2	19.6	nt
COc1ccc(OC)c(/C=N/NC(=O)c2ccc3nc[nH]c3c2)c1	-0.1	-15.2	7.7	0.6	-0.7	15.2	nt
O=C(Nc1ccc(-c2nnn(CC(=O)N3CCN(C(=O)c4ccco4)CC3)n2)cc1)c1ccc(F)cc1	1.8	-54.5	2.1	34.8*	1.1	54.5	4.6
COc1ccc(C(=O)CN2CCN(CCN3C(=O)c4cccc5cccc(c45)C3=O)CC2)cc1	1.1	-45.7	-6.7	42.0*	-1.9	45.7	6.6
Cc1cc(Br)cc(C)c1OCC(=O)NNC(=O)CCC(=O)NCc1ccccc1	-1.1	-30.4	-5.8	49.2*	-1.9	30.4	3.4
CC(=O)NCc1ccc(S(=O)(=O)N2CCN(S(=O)(=O)c3ccc4ccccc4c3)CC2)cc1	2.2	8.7	-2.0	48.6*	-0.8	-8.7	2.9
CC(=O)c1ccc(NC(=O)C2CCCN(S(=O)(=O)c3cccc4nonc34)C2)cc1 (stereo unspecified)	0.9	10.7	-5.4	-17.9	0.5	-10.7	nt
O=C(NC1CCCCC1)C(c1ccc(F)cc1)N(Cc1cccs1)C(=O)CN1C(=O)c2ccccc2S1(=O)=O (stereo unspecified)	1.8	-10.0	3.5	28.7*	-1.6	10.0	-0.1
Cn1c(=O)c2c(nc(CN3CCc4ccccc4C3)n2CCCO)n(C)c1=O	-0.7	25.2	-5.2	-15.0	1.8	-25.2	nt
c1ccc2c(c1)ccc1ccccc12	-3.3	0.0	2.2	1.3	nt	0.0	nt
Cc1ccc(C)c(NC(=O)C(OC(=O)c2ccc(CO)cc2)c2ccccc2)c1 (stereo unspecified)	1.2	-16.1	-3.6	34.9*	-0.5	16.1	2.9
Cc1sc2nc(SCC(=O)Nc3ccccc3F)[nH]c(=O)c2c1C	0.0	28.9	-2.0	22.5*	-12.5	-28.9	0.2
O=C(NC1=NCCS1)c1cc(-c2cccc(Br)c2)nc2ccccc12	-0.2	5.2	-4.4	31.0*	0.5	-5.2	1.0
C=CCn1c(OCc2ccccc2)n[nH]c1=S	1.0	-1.0	0.1	-0.6	-1.4	1.0	nt
CC(=O)Nc1ccc2c(O)cc(S(=O)(=O)O)cc2c1	-0.7	3.0	1.6	-3.9	9.9	-3.0	nt
CN(C(=O)COC(=O)/C=C/c1ccc2c(c1)OCO2)c1c(N)n(Cc2ccccc2)c(=O)[nH]c1=O	-4.3	13.0	10.7	53.0*	-0.8	-13.0	0.8
O=C(CNS(=O)(=O)c1ccc(F)cc1)N1CCN(c2ccccn2)CC1	nt	nt	nt	nt	-1.1	nt	nt
SMILES	CDK5 p35 inh	SR-BI uptake up	DYRK1A inh	dFosB act-1	NSD2 HMT inh	SR-BI DiI inh	dFosB act-2
N#Cc1c(N)nc(SCC(=O)NCCc2ccccc2)c(C#N)c1-c1cccs1	-0.6	19.4	1.3	35.9*	-1.7	-19.4	-0.2
CCn1cc([N+](=O)[O-])c(=O)c2cc(F)c(N3CCOCC3)cc21	0.4	-2.1	2.6	1.7	-3.1	2.1	nt
Cc1ccc(NC(=O)COC(=O)C2CCC2)cc1S(=O)(=O)N1CCOCC1	-0.1	1.3	-3.0	-1.5	-2.8	-1.3	nt
CCOc1ccc(Br)cc1C(=O)Nc1ccc(C(=O)NCC(C)C)cc1	-0.4	-50.9	8.5	73.8*	-1.2	50.9	2.4
Cc1ccccc1NC(=O)Cc1nc(COC(=O)c2cc([N+](=O)[O-])ccc2N)cs1	0.3	-9.8	nt	26.5*	-1.4	9.8	-6.8
O=C1c2cccc3cc([N+](=O)[O-])cc(c23)C(=O)N1CC1CCCO1 (stereo unspecified)	0.1	2.9	4.6	5.2	2.6	-2.9	nt
NS(=O)(=O)c1ccc(CCNC(=O)CSc2nc3ccsc3c(=O)n2Cc2ccccn2)cc1	nt	nt	nt	nt	-1.0	nt	nt
O=C(Nc1ccc(-c2nc3ccccc3[nH]2)cc1)c1ccc2c(c1)OCO2	0.3	-21.7	2.3	58.2*	-0.1	21.7	-1.4
Cn1c(N)c(S(=O)(=O)N2CCN(c3cccc(Cl)c3)CC2)c(=O)n(C)c1=O	-1.1	0.3	-0.1	-2.9	0.3	-0.3	nt
CCC(C)N(CC(=O)Nc1cccc(C)c1C)C(=O)CCl (stereo unspecified)	0.0	4.1	nt	-7.7	nt	-4.1	nt
Cc1cccc(C(=O)N/N=C2\CS(=O)(=O)N(C)c3ccsc32)c1	-1.2	nt	1.6	26.3*	2.0	nt	0.6
Cc1ccc2c(c1)N(CCCC(=O)NCc1ccc(F)cc1)C(=O)CO2	nt	nt	nt	nt	2.2	nt	nt
Cc1ccc(-n2nnnc2SCC(=O)Nc2ncc(Cc3ccccc3Cl)s2)cc1	nt	-25.1	2.5	104.4*	-3.2	25.1	6.4
CN1/C(=C\C(=O)COC(=O)CNC(=O)c2ccccc2F)C(C)(C)c2ccccc21	-1.0	5.5	-0.5	9.3	-1.7	-5.5	nt
COc1ccc(-c2nnn(CC(=O)NCc3cccs3)n2)cc1OC	0.4	-4.5	-2.7	29.6*	-0.2	4.5	-1.5
CCN(CC)S(=O)(=O)c1cccc(C(=O)N/N=C/c2ccccc2OCC(=O)O)c1	-0.4	1.0	-5.0	-8.1	1.9	-1.0	nt
COc1ccccc1N1CCN(C(=O)CCC(=O)N2CCN(c3ccc(F)cc3)CC2)CC1	1.7	-45.3	-3.6	-9.3	-2.0	45.3	nt
O=C(N/N=C/c1ccc(Cl)cc1Cl)c1ccc2nc[nH]c2c1	0.0	-30.6	2.6	0.7	2.9	30.6	nt
O=C(CNC(=O)c1ccc2ccccc2c1)OCC(=O)N1CCN(S(=O)(=O)c2ccc3ccccc3c2)CC1	-1.6	47.2	-2.9	21.8*	1.5	-47.2	-9.1

High-throughput results deposited in PubChem BioAssay by Broad Institute.
